Assay results: ChEMBL document CHEMBL4038291, “Discovery of novel benzothienoazepine derivatives as potent inhibitors of respiratory syncytial virus” (Bioorg Med Chem Lett, 2017)
The source made the active and inactive calls. The calls are words filed in the database; no cut-off is given here.

How the values were obtained:
[1] = Inhibition of RSV A2 RNA-directed RNA polymerase L infected in human Hep2 cells assessed as reduction in virus-induced cytopathic effect measured after 5 days by resazurin dye based fluorescence assay; assay type: cell-based; details: human respiratory syncytial virus, HEp-2, 120 h
Outline: (§1)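 Read-out is cytopathic effect of RSV infection in HEp-2 cells. IC50 is the concentration reducing CPE by 50%. Values averaged from 2 experiments.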

[2] = Cytotoxicity against human Hep2 cells; assay type: cell-based; details: HEp-2 cells
[3] = Inhibition of Respiratory syncytial virus B WST RNA-directed RNA polymerase L infected in human Hep2 cells assessed as reduction in virus-induced cytopathic effect measured after 6 days by resazurin dye based fluorescence assay; assay type: cell-based; details: HEp-2, 144 h; outline: as §1
[4] = test system: Human respiratory syncytial virus A strain Long; assay: Antiviral activity against human respiratory syncytial virus A strain long infected in cotton rat assessed as reduction in NS1 expression administered intranasally pretreated for 4 hrs followed by viral infection measured after 4 days by RT-qPCR analysis; assay type: functional
Nucleoprotein = target: T1, Nucleoprotein (Human respiratory syncytial virus A (strain A2), UniProt P03418); assay: (§2) Inhibition of Respiratory syncytial virus A2 protein N by luciferase reporter-based RSV minigenome assay
T1 sequence (P03418 whole entry): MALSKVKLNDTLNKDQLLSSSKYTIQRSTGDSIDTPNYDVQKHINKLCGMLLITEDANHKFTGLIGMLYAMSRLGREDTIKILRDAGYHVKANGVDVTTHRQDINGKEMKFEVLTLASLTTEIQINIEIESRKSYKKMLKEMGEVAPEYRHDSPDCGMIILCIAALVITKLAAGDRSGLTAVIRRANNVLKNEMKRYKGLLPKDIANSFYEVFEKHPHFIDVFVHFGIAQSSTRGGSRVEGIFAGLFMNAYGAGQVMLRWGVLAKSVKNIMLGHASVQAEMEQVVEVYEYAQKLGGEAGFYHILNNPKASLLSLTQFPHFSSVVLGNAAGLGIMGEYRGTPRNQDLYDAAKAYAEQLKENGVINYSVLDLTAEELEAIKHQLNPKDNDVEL

[5] = target: T2, Nucleoprotein (Human respiratory syncytial virus A (strain A2)) (UniProt P03418); assay: as §2
T2 sequence (whole entry): T1 sequence (P03418 whole entry)

[6] = test system: Human respiratory syncytial virus A2; assay: Antiviral activity against Respiratory syncytial virus A2 infected in human Hep2 cells at 0.001 to 3.125 ug/ml after 6 passages; assay type: functional, cell-based
[7] = test system: Human respiratory syncytial virus A strain Long; assay: Antiviral activity against human respiratory syncytial virus A strain long infected in cotton rat assessed as reduction in lung viral load administered intranasally pretreated for 4 hrs followed by viral infection measured after 4 days by plaque assay; assay type: functional
[8] = target: T3, Protein M2-1 (Human respiratory syncytial virus A (strain A2)) (UniProt P04545); assay: Inhibition of Respiratory syncytial virus A2 M2-1 by luciferase reporter-based RSV minigenome assay
T3 sequence (whole entry): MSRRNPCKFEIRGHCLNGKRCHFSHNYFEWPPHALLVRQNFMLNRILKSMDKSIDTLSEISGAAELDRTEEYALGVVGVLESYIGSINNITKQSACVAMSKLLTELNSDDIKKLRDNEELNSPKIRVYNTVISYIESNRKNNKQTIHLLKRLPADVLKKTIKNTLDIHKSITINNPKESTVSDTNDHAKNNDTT

[9] = Antiviral activity against human respiratory syncytial virus A strain long infected in cotton rat assessed as reduction in plaque forming units in lungs at 0.33 to 3.3 mg/ml administered intranasally pretreated for 4 hrs followed by viral infection measured after 4 days; assay type: functional
[10] = target: Phosphoprotein (Human respiratory syncytial virus A (strain A2)) (UniProt P03421); assay: (§3) Inhibition of Respiratory syncytial virus A2 protein P by luciferase reporter-based RSV minigenome assay
Phosphoprotein = Phosphoprotein (Human respiratory syncytial virus A (strain A2), UniProt P03421); assay: as §3
[11] = test system: Human respiratory syncytial virus A2; assay: Inhibition of Respiratory syncytial virus A2 RNA-directed RNA polymerase L by luciferase reporter-based RSV minigenome assay

Chain of Phosphoprotein (P03421 whole entry): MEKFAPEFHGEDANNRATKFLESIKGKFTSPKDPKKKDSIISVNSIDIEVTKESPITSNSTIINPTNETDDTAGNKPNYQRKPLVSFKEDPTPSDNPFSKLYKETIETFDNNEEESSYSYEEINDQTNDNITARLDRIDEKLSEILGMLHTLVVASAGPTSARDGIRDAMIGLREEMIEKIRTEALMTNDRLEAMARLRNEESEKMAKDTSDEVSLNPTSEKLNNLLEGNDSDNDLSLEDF
Chain of Phosphoprotein (Human respiratory syncytial virus A (strain A2)) (P03421 whole entry): as above

Row | SMILES | IC50 [1] | CC50 [2] | IC50 [3] | other results
1 | O=C(Nc1ccc(C(=O)N2CCc3cc(-c4nc5ccccc5o4)sc3-c3ccccc32)cc1)c1cccnc1N1CC2(CCOCC2)C1 | 56 nM | > 14900 nM | > 1500 nM | –
2 | O=C(NC1CC1)c1cc2c(s1)-c1ccccc1N(C(=O)c1ccc(NC(=O)c3cccnc3N3CC4(CCOCC4)C3)cc1)CC2 | 2.2 nM | 6410 nM | 286 nM | –
3 | Cc1cnc(N2CC3(CCOCC3)C2)c(C(=O)Nc2ccc(C(=O)N3CCc4cc(-c5nc6ccccc6[nH]5)sc4-c4ccccc43)cc2)c1 | 0.5 nM | > 14600 nM | 5.2 nM | –
4 | Cc1cnc(N2CC3(CCOCC3)C2)c(C(=O)Nc2ccc(C(=O)N3CCc4cc(-c5cc6ccccn6n5)sc4-c4ccccc43)cc2)c1 | 0.7 nM | > 14600 nM | 8.1 nM | –
5 | O=C(Nc1ccc(C(=O)N2CCc3cc(-c4nc5cc(C(F)(F)F)ccc5[nH]4)sc3-c3ccccc32)cc1)c1cccnc1N1CC2(CCOCC2)C1 | 3.1 nM | > 13600 nM | > 1360 nM | –
6 | O=C(Nc1ccc(C(=O)N2CCc3cc(-c4nc5c(Cl)cccc5[nH]4)sc3-c3ccccc32)cc1)c1cccnc1N1CC2(CCOCC2)C1 | 0.8 nM | > 14200 nM | 30.7 nM | –
7 | O=C(Nc1ccc(C(=O)N2CCc3cc(-c4nc5cc(Cl)ccc5[nH]4)sc3-c3ccccc32)cc1)c1cccnc1N1CC2(CCOCC2)C1 | 1.6 nM | > 14200 nM | 161 nM | –
8 | Cc1cnc(N2CC3(CCOCC3)C2)c(C(=O)Nc2ccc(C(=O)N3CCc4cc(-c5ncc(C)[nH]5)sc4-c4ccccc43)cc2)c1 | 0.7 nM | > 15500 nM | 3.3 nM | –
9 | CC(C)c1cnc(N2CC3(CCOCC3)C2)c(C(=O)Nc2ccc(C(=O)N3CCc4cc(-c5nc6ccccc6[nH]5)sc4-c4ccccc43)cc2)c1 | 5.7 nM | > 14100 nM | > 1410 nM | –
10 | COc1ccc(C(=O)Nc2ccc(C(=O)N3CCc4cc(-c5nc6ccccc6[nH]5)sc4-c4ccccc43)cc2)c(N2CC3(CCOCC3)C2)n1 | 0.5 nM | > 14300 nM | 37.8 nM | –
11 | O=C(Nc1ccc(C(=O)N2CCc3cc(-c4nc5c(C(F)(F)F)cccc5[nH]4)sc3-c3ccccc32)cc1)c1cccnc1N1CC2(CCOCC2)C1 | 0.6 nM | > 13600 nM | 38.8 nM | –
12 | Cc1cccc2[nH]c(-c3cc4c(s3)-c3ccccc3N(C(=O)c3ccc(NC(=O)c5cccnc5N5CC6(CCOCC6)C5)cc3)CC4)nc12 | 0.6 nM | > 14600 nM | 52.9 nM | –
13 | O=C(Nc1ccc(C(=O)N2CCc3cc(-c4nc5c(F)cccc5[nH]4)sc3-c3ccccc32)cc1)c1cccnc1N1CC2(CCOCC2)C1 | 1.6 nM | > 14600 nM | 90.9 nM | –
14 | N#Cc1ccc2[nH]c(-c3cc4c(s3)-c3ccccc3N(C(=O)c3ccc(NC(=O)c5cccnc5N5CC6(CCOCC6)C5)cc3)CC4)nc2c1 | 0.5 nM | > 14400 nM | 162 nM | –
15 | O=C(Nc1ccc(C(=O)N2CCc3cc(-c4nc5ccccc5[nH]4)sc3-c3ccccc32)cc1)c1ccc(C(F)(F)F)nc1N1CC2(CCOCC2)C1 | 7.3 nM | > 13600 nM | > 1360 nM | –
16 | Cc1cnc(N2CC3(CCOCC3)C2)c(C(=O)Nc2ccc(C(=O)N3CCc4cc(-c5nc6cccc(F)c6[nH]5)sc4-c4ccccc43)cc2)c1 | 1.4 nM | > 14300 nM | 2.1 nM | Activity [4]: Dose-dependent effect; IC50 (Nucleoprotein): 2 nM; inhibition [5]: Dose-dependent effect; Activity [6]: inactive; Activity [7]: Active; inhibition [8]: Dose-dependent effect; Activity [9]: <2.3 log10PFU; inhibition [10]: Dose-dependent effect; IC50 (Phosphoprotein): 2 nM; inhibition [11]: Dose-dependent effect
17 | CCc1cnc(N2CC3(CCOCC3)C2)c(C(=O)Nc2ccc(C(=O)N3CCc4cc(-c5nc6ccccc6[nH]5)sc4-c4ccccc43)cc2)c1 | 0.7 nM | > 14300 nM | 13.3 nM | –
18 | N#Cc1cccc2[nH]c(-c3cc4c(s3)-c3ccccc3N(C(=O)c3ccc(NC(=O)c5cccnc5N5CC6(CCOCC6)C5)cc3)CC4)nc12 | 0.6 nM | > 14400 nM | 69 nM | –
19 | Cc1cnc(N2CC3(CCOCC3)C2)c(C(=O)Nc2ccc(C(=O)N3CCc4cc(-c5cn6ccccc6n5)sc4-c4ccccc43)cc2)c1 | 1.8 nM | > 14600 nM | 14.4 nM | –
20 | Cc1ccnc(N2CC3(CCOCC3)C2)c1C(=O)Nc1ccc(C(=O)N2CCc3cc(-c4nc5ccccc5[nH]4)sc3-c3ccccc32)cc1 | – | – | > 1470 nM | –
21 | Cc1cnc(N2CC3(CCOCC3)C2)c(C(=O)Nc2ccc(C(=O)N3CCc4cc(-c5nc(C)c(C)[nH]5)sc4-c4ccccc43)cc2)c1 | 1.6 nM | > 15100 nM | 6.2 nM | –
22 | O=C(Nc1ccc(C(=O)N2CCc3cc(-c4nc5ccccc5[nH]4)sc3-c3ccccc32)cc1)c1cccnc1N1CC2(CCOCC2)C1 | 0.8 nM | > 14900 nM | 59.8 nM | –
23 | O=C(Nc1ccc(C(=O)N2CCc3cc(-c4cc5ccccc5[nH]4)sc3-c3ccccc32)cc1)c1cccnc1N1CC2(CCOCC2)C1 | 1.5 nM | > 15000 nM | 1020 nM | –
24 | O=C(Nc1ccc(C(=O)N2CCc3cc(-c4nc5cncnc5[nH]4)sc3-c3ccccc32)cc1)c1cccnc1N1CC2(CCOCC2)C1 | 13.1 nM | > 14900 nM | > 1500 nM | –
25 | O=C(Nc1ccccc1)c1cc2c(s1)-c1ccccc1N(C(=O)c1ccc(NC(=O)c3cccnc3N3CC4(CCOCC4)C3)cc1)CC2 | 0.5 nM | > 14900 nM | 283 nM | –
26 | Cc1ccc(C(=O)Nc2ccc(C(=O)N3CCc4cc(-c5nc6ccccc6[nH]5)sc4-c4ccccc43)cc2)c(N2CC3(CCOCC3)C2)n1 | 0.3 to 0.8 nM | > 14600 nM | 5.2 to 13.1 nM | –
27 | O=C(Nc1ccc(C(=O)N2CCc3cc(-c4nc5cnccc5[nH]4)sc3-c3ccccc32)cc1)c1cccnc1N1CC2(CCOCC2)C1 | 7.6 nM | > 14900 nM | 844 nM | –
